FLuc inh counter – firefly luciferase enzyme inhibitors, primary screen, artefact control for luciferase-based inhibitor screens, biochemical, luminescence, ATPLite. Luciferin 4-monooxygenase (Photinus pyralis), P08659. 200,000 compounds, 1.5% hits. 10 min. inhibition, % at 10 µM;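 active means inhibition above about 50% when tested at 10 µM, limit read from the data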
Target sequence (P08659 whole entry, looked up): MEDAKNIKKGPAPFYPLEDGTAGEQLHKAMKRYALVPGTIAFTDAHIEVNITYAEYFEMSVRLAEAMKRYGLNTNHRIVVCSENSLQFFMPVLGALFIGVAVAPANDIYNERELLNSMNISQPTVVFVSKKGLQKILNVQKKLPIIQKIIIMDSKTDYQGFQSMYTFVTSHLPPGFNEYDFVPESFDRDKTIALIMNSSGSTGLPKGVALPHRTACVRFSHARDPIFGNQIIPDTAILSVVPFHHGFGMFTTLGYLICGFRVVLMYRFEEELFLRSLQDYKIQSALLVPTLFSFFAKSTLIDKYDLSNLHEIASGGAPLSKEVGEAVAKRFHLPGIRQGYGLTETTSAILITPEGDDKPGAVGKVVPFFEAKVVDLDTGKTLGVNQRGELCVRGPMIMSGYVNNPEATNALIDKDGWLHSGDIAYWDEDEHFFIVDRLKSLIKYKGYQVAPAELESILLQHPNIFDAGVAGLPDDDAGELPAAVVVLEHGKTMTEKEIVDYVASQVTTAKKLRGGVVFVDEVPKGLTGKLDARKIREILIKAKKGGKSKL
STAT1 act – STAT1 signaling activators, primary screen, cell-based, HTS, luciferase reporter; NIH 3T3 STAT1-luciferase reporter, IFN-gamma, luminescence; 100% = IFN-gamma alone, no compound; activation (% of control), % at 5.5 µM; 200,000 compounds, 2.6% hits; AID 932, 2007;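 active means activation above the screen-wide mean activation plus 3 SD, cut at about 130% in these data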;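 further: raw ratio to IFN-gamma control signal so 100% means no change and 0% no light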
NF-kB expr up – activators of NF-kB expression in neurons, primary screen, cell-based, HTS; AID 1239, 2008; 190,000 compounds, 1.6% hits; fold change at 12.5 µM; human neuronal cells, NF-kB reporter expression; stronger effect = higher value; in the data active means fold change above about 3.3
APP 5'UTR act – activators of APP 5'UTR luciferase reporter, primary screen, SH-SY5Y cells. SH-SY5Y APP 5'UTR luciferase reporter, luminescence; zero percent = DMSO vehicle wells. activation, % at 2 µM. 190,000 compounds, 1% hits. AID 1276, 2008;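 active means activation above a set limit, based on mean plus 3 SD of controls, cut at about 140% in these data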
FLuc act counter – FLuc activators, initial screening, artefact control for FLuc-dependent activation tests, biochemical, ATPlite luminescence; Luciferin 4-monooxygenase (Photinus pyralis), P08659; activation factor at 10 µM; ATPlite luciferase biochemical, 10 min; 0 = ATP-free wells, 1 = DMSO control; 200,000 tested, under 10 active; AID 1027, 2008;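 active means luciferase activation factor, scaled between plate controls, of at least 2 with compound at 10 µM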
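System: Luciferase/luciferin detection reagent, cell-free biochemical luciferase assay | Medium: PBS buffer for ATP | Dosing: Test compounds dosed from 2 mM stocks in 100% DMSO | Timing: 10 min at ambient temperature | Signal: Luminescence measurement of luciferase light output | Evaluation: Luciferase activation, seen as luminescence increase over controls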
* hit, by the source's call; . = no result shown. An excerpt weighted towards active compounds, which were near 4.1% of everything screened.

SMILES | FLuc inh counter | STAT1 act | NF-kB expr up | APP 5'UTR act | FLuc act counter
COc1ccc(CN=C2NN=C(c3ccc(Cl)cc3)CS2)cc1 | 6 | 144* | 2.8 | 8 | 0.9
COc1ccc(Cl)cc1-c1nc(-c2ccc(NC(=O)c3cccs3)cc2)no1 | 12 | 129* | 1.6 | 39 | 0.9
CC(=O)Oc1ccc2c(c1)C(=O)c1ccccc1CO2 | 66* | 100 | 1.3 | 8 | 0.3
COc1ccc(C(=O)/C=C(\C)NCc2ccc3c(c2)OCO3)cc1 | -7 | 101 | 1.2 | 7 | 1.1
Cc1ccccc1OCCn1cnc2c(N)ncnc21 | 1 | 129* | 1.6 | 2 | 1
O=C(/C=C/c1cccc([N+](=O)[O-])c1)Nc1ccc(Cl)cn1 | 0 | 113 | 0.56 | 45 | 1
Cc1ccc(-c2csc(NC(=O)CSc3nc4ccccc4c(=O)n3CCCN(C)C)n2)cc1 | -2 | 98 | 0.99 | 5 | 1
CCCCc1c(C)c2ccc(OCC(C)=O)cc2oc1=O | 1 | 133* | 1.9 | 133 | 1
O=C(O)CCSCCCN1C(=O)c2cccc3cccc(c23)C1=O | 3 | 105 | 1.3 | 17 | 1
O=C(/C=C/Nc1cccc([N+](=O)[O-])c1)c1ccco1 | . | 128 | . | 43 | .
CS(=O)(=O)Nc1cccc(C2=NN(S(C)(=O)=O)C(c3ccc4c(c3)OCO4)C2)c1 (stereo not drawn) | -6 | 125 | 1.9 | 9 | 1.1
Cc1ccc(NC2=C(N3CCOCC3)C(=O)c3ccccc3C2=O)cc1 | 56* | 128 | 1.8 | 151* | 0.4
Cc1nc2c(ccc3nc(NC(=O)C4CC4)sc32)s1 | 28 | 156* | 4.7* | 25 | 0.7
Cc1ccc(C(=O)Nc2cc(Cl)ccc2OC(=O)c2ccc(C)cc2)cc1 | 20 | 96 | 4.1* | 78 | 0.8
COc1ccc(-c2csc(NC3=NCCCCC3)n2)cc1 | 6 | 124 | 1.7 | 57 | 0.9
O=[N+]([O-])c1nn(-c2ccc(Cl)cc2)n(O)c1=NCc1ccncc1 | -9 | 110 | 0.97 | -11 | 1.1
COc1ccccc1/C=C/C=N/NC(=O)c1ccc2nc[nH]c2c1 | 10 | 104 | 0.8 | -4 | 0.9
CC(C)c1nnc(NC(=O)CCCC(=O)O)s1 | -2 | 90 | 0.94 | 4 | 1
CCCn1nnnc1NC(=O)c1ccc(C)cc1Cl | 0 | 108 | 1.2 | 6 | 1
COc1ccc(/C=C2\COc3ccccc3C2=O)cc1OC | 11 | 93 | 1.1 | 16 | 0.9
Cc1ccc(Nc2nc(N)c(C#N)c(CC#N)c2C#N)cc1 | -7 | 102 | 1.3 | 54 | 1.1
O=C1c2ccccc2C(=O)C1c1ccc2ccccc2n1 | 91* | 125 | 1.2 | 129 | 0.1
COc1ccc2c(c1)CCc1c(C(=O)N3CCCCCC3)noc1-2 | 12 | 136* | 3.4* | 130 | 0.9
O=C(NN=C1CCCCCCC1)c1ccccn1 | -3 | 119 | 1.8 | 170* | 1
CSc1ccc(/C=N/Nc2nc(C)cc(=O)[nH]2)cc1 | 68* | 110 | 1.5 | 5 | 0.3
SMILES | FLuc inh counter | STAT1 act | NF-kB expr up | APP 5'UTR act | FLuc act counter
CCOC(=O)c1sc(=NC(=O)c2cccc(C)c2)n(C)c1C | 40 | 142* | 3.5* | 162* | 0.6
Cc1ccc(C=C2C(=O)c3ccccc3C2=O)o1 | 84* | 106 | 1.2 | 2 | 0.2
CC(NC(=O)c1ccccc1)c1ccc(Br)cc1 (stereo not drawn) | -3 | 89 | 0.99 | -1 | 1
Cc1ccc(C2=N/C(=C/c3cccs3)C(=O)N2Nc2ccccc2)cc1 | 2 | 96 | 1.1 | . | 1
CC1CCC(NC(=O)c2ccc(NC(=O)c3ccc(=O)[nH]c3)cc2)CC1 (stereo not drawn) | -1 | 114 | 1.1 | 0 | 1
C/C(=N/OC(=O)c1cccc(Cl)c1)c1nccs1 | 55* | 103 | 1.1 | -15 | 0.5
Cc1ccc(O)c(N=NC2=C(O)CC(C)(C)CC2=O)c1 | 62* | 94 | 2.8 | -36 | 0.4
CCOc1ccccc1/C=C(/NC(=O)c1ccccc1)C(=O)NC(C)c1ccccc1 (stereo not drawn) | 2 | 101 | 1.2 | -6 | 1
COc1cc(SC)ccc1C(=O)Nc1ccccc1 | -3 | 135* | 3.7* | 58 | 1

High-throughput results as filed in PubChem BioAssay.
